Measurements from ChEMBL document CHEMBL3580617, “Discovery of Benzimidazole CYP11B2 Inhibitors with in Vivo Activity in Rhesus Monkeys” (ACS Med Chem Lett, 2015).
The source made the active and inactive calls. The rule behind the calls is not given here.

Tests used:
[1] = target: T1, Cytochrome P450 11B2, mitochondrial (Homo sapiens, UniProt P19099); experiment: Inhibition of human CYP11B2 expressed in V79 cells incubated for 1 hr before 11-deoxycorticosterone substrate addition by HTRF-based assay; assay type: cell-based
T1 sequence (P19099 whole entry): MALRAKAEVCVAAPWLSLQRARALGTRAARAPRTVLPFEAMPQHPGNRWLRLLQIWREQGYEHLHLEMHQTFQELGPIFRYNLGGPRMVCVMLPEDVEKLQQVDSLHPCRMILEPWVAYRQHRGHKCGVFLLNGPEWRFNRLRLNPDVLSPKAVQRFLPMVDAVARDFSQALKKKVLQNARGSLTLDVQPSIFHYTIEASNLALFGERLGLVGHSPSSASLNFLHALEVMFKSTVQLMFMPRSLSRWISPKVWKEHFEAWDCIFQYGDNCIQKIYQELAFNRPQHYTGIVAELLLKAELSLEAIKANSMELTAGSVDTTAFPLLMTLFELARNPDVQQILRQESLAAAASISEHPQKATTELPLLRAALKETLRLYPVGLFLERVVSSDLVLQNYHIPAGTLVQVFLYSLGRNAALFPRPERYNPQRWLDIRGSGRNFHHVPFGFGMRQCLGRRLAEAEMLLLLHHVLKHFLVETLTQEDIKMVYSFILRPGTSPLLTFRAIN
Summary of the method: (§1)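 Human CYP11B2 and CYP11B1 inhibition was tested in cell-based assays. Selectivity was taken as the hCYP11B1 IC50 divided by the hCYP11B2 IC50.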

[2] = target: T2, Cytochrome P450 11B1, mitochondrial (Homo sapiens, UniProt P15538); experiment: Inhibition of human CYP11B1 expressed in V79 cells incubated for 1 hr before 11-deoxycortisol substrate addition by HTRF-based assay; assay type: cell-based; summary of the method: as §1
T2 sequence (P15538 whole entry): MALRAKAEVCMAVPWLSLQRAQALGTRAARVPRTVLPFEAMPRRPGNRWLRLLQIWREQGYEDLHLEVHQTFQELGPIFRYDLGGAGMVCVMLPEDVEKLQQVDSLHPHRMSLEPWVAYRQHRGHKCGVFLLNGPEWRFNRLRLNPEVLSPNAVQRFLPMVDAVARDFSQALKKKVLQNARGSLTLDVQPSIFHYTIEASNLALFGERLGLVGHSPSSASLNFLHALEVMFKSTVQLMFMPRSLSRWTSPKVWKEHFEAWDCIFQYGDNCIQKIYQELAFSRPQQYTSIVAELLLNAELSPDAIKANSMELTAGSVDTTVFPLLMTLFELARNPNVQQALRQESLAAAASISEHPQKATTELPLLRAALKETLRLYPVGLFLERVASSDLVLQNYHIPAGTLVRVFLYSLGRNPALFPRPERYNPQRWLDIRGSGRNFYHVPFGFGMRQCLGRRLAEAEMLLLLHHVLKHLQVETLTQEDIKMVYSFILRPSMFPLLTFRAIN

Homo sapiens = organism: Homo sapiens; experiment: Selectivity index, ratio of IC50 for human CYP11B1 to IC50 for human CYP11B2; summary of the method: as §1
[3] = Fraction unbound in rat plasma at […] incubated for 4 hrs by equilibrium dialysis and LC/MS method; assay type: ADME, cell-free
[4] = Intrinsic clearance in rat liver microsomes at […] incubated for 10 mins before NADPH addition by LC/MS method; assay type: ADME; conditions: read-out: CLH
[5] = Plasma clearance in Sprague-Dawley rat at 2 mg/kg, po or 1 mg/kg, iv by LC-MS/MS method; assay type: ADME, organism-based
Summary of the method: (§2)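 In the rat pharmacokinetic study, AUC was normalized for dose (μM·h·kg/mg), plasma clearance was expressed in mL/min/kg, and oral bioavailability was calculated.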

Rattus norvegicus = experiment: Dose normalized AUC in Sprague-Dawley rat at 2 mg/kg, po or 1 mg/kg, iv by LC-MS/MS method; assay type: ADME, organism-based; conditions: in vivo; summary of the method: as §2
[6] = Oral bioavailability in Sprague-Dawley rat at 2 mg/kg by LC-MS/MS method; assay type: ADME, organism-based; conditions: in vivo; summary of the method: as §2
[7] = target: T3, Cytochrome P450 11B2, mitochondrial (Rattus norvegicus, UniProt P30099); experiment: Inhibition of rat CYP11B2 expressed in V79 cells incubated for 1 hr before 11-deoxycorticosterone substrate addition by HTRF-based assay; assay type: cell-based; conditions: v79, 1 h
T3 sequence (P30099 whole entry): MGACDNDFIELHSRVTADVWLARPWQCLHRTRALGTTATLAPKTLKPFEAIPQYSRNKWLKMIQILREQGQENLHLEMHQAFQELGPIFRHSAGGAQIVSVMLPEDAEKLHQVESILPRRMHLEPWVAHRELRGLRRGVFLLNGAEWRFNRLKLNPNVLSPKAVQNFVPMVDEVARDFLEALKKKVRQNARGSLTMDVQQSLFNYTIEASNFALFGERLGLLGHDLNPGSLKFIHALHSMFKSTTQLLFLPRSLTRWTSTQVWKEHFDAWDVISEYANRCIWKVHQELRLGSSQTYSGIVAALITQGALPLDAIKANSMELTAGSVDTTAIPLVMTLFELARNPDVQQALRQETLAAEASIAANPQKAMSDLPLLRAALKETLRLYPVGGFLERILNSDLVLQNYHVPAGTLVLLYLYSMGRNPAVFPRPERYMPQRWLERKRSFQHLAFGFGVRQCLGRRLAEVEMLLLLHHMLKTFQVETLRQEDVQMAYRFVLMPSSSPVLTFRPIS

V79 = experiment: Inhibition of rhesus monkey CYP11B2 expressed in V79 cells incubated for 1 hr before 11-deoxycorticosterone substrate addition by HTRF-based assay; assay type: cell-based; conditions: Macaca mulatta

SMILES	IC50 [1] [µM]	IC50 [2] [µM]	Ratio IC50 (Homo sapiens)	other results
Fc1ccc2c(c1)nc(-c1cccnc1)n2C1CC1			142	
FC(F)(F)c1ccc2nc(-c3cccnc3)n(C3CC3)c2c1	0.254	1.83	7	
N#Cc1ccc2nc(-c3cccnc3)n(C3CC3)c2c1	0.0012		309	
Fc1cncc(-c2nc3cc(F)c(Cl)cc3n2C2CC2)c1	0.0008	0.251	296	
Fc1ccc2nc(-c3cccnc3)[nH]c2c1	> 10	1.99	< 1	
Fc1cc2nc(-c3cnccc3C(F)(F)F)n(C3CC3)c2cc1F	0.0081	0.795	98	
COc1cncc(-c2nc3cc(F)c(F)cc3n2C2CC2)c1	0.0004	0.25	606	
Fc1ccc2nc(-c3cccnc3)n(C3CCC3)c2c1	> 5	> 10		
Fc1ccc2nc(-c3cccnc3)n(Cc3ccccc3)c2c1	0.607	> 8.33	> 14	
Cc1cncc(-c2nc3cc(F)c(F)cc3n2C2CC2)c1C	0.0002	0.0177	74	
N#Cc1ccc2c(c1)nc(-c1cccnc1)n2C1CC1	1.77	> 10	> 6	
N#Cc1cc2c(cc1F)nc(-c1cncc(F)c1)n2C1CC1	0.001	0.225	225	
Cn1c(-c2cccnc2)nc2ccc(F)cc21	0.012	0.677	56	fraction unbound at 4 h [3]: 0.25; CLint scaled [4]: 30 mL/min/kg; clearance [5]: 59 mL/min/kg; AUC/dose (Rattus norvegicus): 0.56 µM·kg·h/mg; bioavailability [6]: 37%

Further lines, with some results ahead:

IC50 [1] [µM]	IC50 [2] [µM]	Ratio IC50 (Homo sapiens)	SMILES	other results
0.561	> 8.33	> 15	Fc1ccc2nc(-c3cccnc3)n(CC(F)(F)F)c2c1	
> 1	> 10		COc1ccc2c(c1)nc(-c1cccnc1)n2C1CC1	
0.024	1.98	83	COc1ccc2nc(-c3cccnc3)n(C3CC3)c2c1	
0.004	0.401	100	Fc1ccc2nc(-c3cccnc3)n(C3CC3)c2c1	fraction unbound at 4 h [3]: 0.15; CLint scaled [4]: 28 mL/min/kg; clearance [5]: 28 mL/min/kg; AUC/dose (Rattus norvegicus): 1.82 µM·kg·h/mg; bioavailability [6]: 77%
0.0022	0.477	215	Clc1ccc2nc(-c3cccnc3)n(C3CC3)c2c1	
0.138	3.92	28	CC(C)n1c(-c2cccnc2)nc2ccc(F)cc21	
0.035	2.1	60	CCn1c(-c2cccnc2)nc2ccc(F)cc21	
0.049	> 8.33	> 170	c1cncc(-c2nc3ccccc3n2C2CC2)c1	
0.0006	0.435	709	COc1c(C)cncc1-c1nc2cc(F)c(F)cc2n1C1CC1	
0.0004	0.334	835	Fc1cc2nc(-c3cccnc3)n(C3CC3)c2cc1Cl	
0.016	2.86	179	CC1(n2c(-c3cccnc3)nc3ccc(F)cc32)CC1	fraction unbound at 4 h [3]: 0.19; CLint scaled [4]: 82 mL/min/kg; clearance [5]: 131 mL/min/kg; AUC/dose (Rattus norvegicus): 0.2 µM·kg·h/mg; bioavailability [6]: 32%
0.0223	1.55	70	N#Cc1cncc(-c2nc3cc(F)c(F)cc3n2C2CC2)c1	
0.0102	0.723	71	Cc1ccncc1-c1nc2cc(F)c(F)cc2n1C1CC1	
> 5	> 10		CC(C)(C)n1c(-c2cccnc2)nc2ccc(F)cc21	
0.219	> 8.33	> 38	Fc1cccc2c1nc(-c1cccnc1)n2C1CC1	
0.0006	0.117	195	N#Cc1cc2c(cc1F)nc(-c1cccnc1)n2C1CC1	
> 10	> 10		FC(F)(F)c1ccc2c(c1)nc(-c1cccnc1)n2C1CC1 [MSD-CYP11B2-Negative-control]	
> 1	> 10		CS(=O)(=O)c1ccc2c(c1)nc(-c1cccnc1)n2C1CC1	
0.0021	0.37	176	Fc1cc2nc(-c3cccnc3)n(C3CC3)c2cc1F	fraction unbound at 4 h [3]: 0.15; inhibition (INH) [7]: Not Active; CLint scaled [4]: < 20 mL/min/kg; clearance [5]: 43 mL/min/kg; inhibition (V79): Active; AUC/dose (Rattus norvegicus): 1.32 µM·kg·h/mg; bioavailability [6]: 92%
0.107	> 10	> 93	Fc1cccc2nc(-c3cccnc3)n(C3CC3)c12	
